The list is not random: actives were taken first. Their share in the collection is about 4.9%.
APP 5'UTR act – APP 5'UTR luciferase reporter activation; SH-SY5Y APP 5'UTR luciferase reporter, luminescence; zero percent = DMSO vehicle wells; 190,000 tested, 1% active; activation, % at 2 µM;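 active = activation above a set limit, based on mean plus 3 SD of controls, cut at about 140% in these data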
STAT3 inh – reduces IL-6 driven STAT3 reporter signal. U3A cells, IL-6 STAT3-luciferase reporter, luminescence; host cell line lacks STAT1. inhibition, % at 5.5 µM. 190,000 tested, 0.89% active. AID 862;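 active = inhibition above the mean inhibition across all screened compounds plus 3 SD, cut at about 44% in these data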;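 note: 0% = DMSO only wells and 100% = 100 µM nifuroxazide control wells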
STAT1 activator – activators of IFN-gamma induced STAT1 signaling; NIH 3T3 STAT1-luciferase reporter, luminescence; 100% = IFN-gamma alone, no compound; activation (% of control), % at 5.5 µM; 200,000 tested, 2.6% active; AID 932;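 active = activation above the screen-wide mean activation plus 3 SD, cut at about 130% in these data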;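 note: raw ratio to IFN-gamma control signal so 100% means no change and 0% no light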
STAT1 inh – reduces IFN-gamma driven STAT1 reporter signal; NIH 3T3 STAT1-luciferase reporter, luminescence; inhibition, % at 5.5 µM; 200,000 tested, 0.35% active;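 active = inhibition above a set limit, the mean inhibition across all tested compounds plus 3 SD, cut at about 34% in these data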;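 note: 0% = IFN-gamma with DMSO and 100% = IFN-gamma with 300 µM nifuroxazide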
STAT3 act – increases IL-6 driven STAT3 reporter signal | 190,000 tested, 0.91% active | activation (% of control), % at 5.6 µM | U3A cells, IL-6 STAT3-luciferase reporter, luminescence; 100% = signal with IL-6 EC80 alone;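 active = activation above the screen-wide mean of compound activation plus 3 SD, cut at about 130% in these data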;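 note: 0% = background luminescence of wells with medium and substrate only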
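Assay system – human STAT1-deficient U3A cells with stable STAT3-luciferase reporter · Also added – IL-6 (33 ng/mL) · Schedule – compound 1 h, then IL-6 6 h at 37 °C · Technique – reporter luminescence signal · Evaluation – % activation versus median of IL-6-stimulated wells · Benchmarks – IL-6-only wells as 100% reference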
NF-kB neuron act – NF-kB expression increase, human neuronal cells; NF-kB reporter expression; active compounds read high; fold change at 12.5 µM; 190,000 tested, 1.6% active; AID 1239; in the data active = fold change above about 3.3
* = called active by the depositor; x = no result shown.

SMILES	APP 5'UTR act	STAT3 inh	STAT1 activator	STAT1 inh	STAT3 act	NF-kB neuron act
O=C(N/N=C/c1ccccc1F)NC1CCCCC1	54	-1	130*	-34	104	2.2
Cc1cc2ncc(-c3cccc(Cl)c3)cn2n1	49	-24	129*	-32	122	1.9
C/C(CCc1ccccc1)=N\NC(=O)C(=O)Nc1cccc(Cl)c1	-8	3	95	4	99	1
CCOc1ccc(N2C(=O)CC(Sc3ccccc3C(=O)O)C2=O)c([N+](=O)[O-])c1 (configuration not stated)	4	6	96	1	99	1.1
COC(=O)c1ccc(N=Nc2ccccc2)cc1	39	13	132*	-35	91	3.3
CCOc1ccc(NC(=O)CN2C(=O)CSC(C)C2=O)cc1 (configuration not stated)	9	-4	131*	-31	108	1.1
COc1ccc(OC)c(-c2cnc(OC(C)(C)C)nc2OC(C)(C)C)c1	-35	1	99	1	100	1
COc1ccc(NC(=O)C(c2cc3c(cc2[N+](=O)[O-])OCO3)N(C)c2ccccc2)cc1 (configuration not stated)	4	-2	106	-7	99	1.1
CN=C1NN=C(c2cc(C)n(-c3c(C)n(C)n(-c4ccccc4)c3=O)c2C)CS1	3	-3	100	0	103	1.1
CCC(=O)Oc1ccc(-c2cnc3ccccc3n2)cc1	175*	12	142*	-47	94	6.8*
CCc1ccc(OS(=O)(=O)c2cn(C)c(=O)n(C)c2=O)cc1	-2	15	107	-5	91	1.3
Cn1cccc1/C=N/N1CCN(c2ccccn2)CC1	10	23	107	-8	83	0.97
COc1ccc(Cn2cnc3c(N)c(C)c(C)cc32)cc1	-5	-6	98	2	107	1
COc1ccc(NC(=O)COC(=O)/C=C/c2ccccc2[N+](=O)[O-])cc1	6	-11	100	0	112	1.1
O=C(Oc1ccc(NC2=NS(=O)(=O)c3ccccc32)cc1)c1cccnc1	-20	11	97	3	97	1.1
O=C(O)c1cccc(NC(=S)N/N=C/c2ccccn2)c1	52	91*	26	79*	27	2.7
N#C/C(=C\c1ccccc1C(F)(F)F)C(=O)Nc1ccccc1	12	-5	103	-3	100	1.2
CN(C)c1ccc(C2=NOC(CN3C(=O)c4ccccc4S3(=O)=O)C2)cc1 (configuration not stated)	93	5	147*	-52	99	3.4*
O=c1c(-c2ccccc2)n[nH]c2ccccc12	112	16	124	-27	93	3.4*
NS(=O)(=O)c1ccc(NC(=O)/C=C/c2ccccc2[N+](=O)[O-])cc1	4	-3	97	2	104	0.95
Cc1csc(NC(=O)c2cccn2C)n1	90	4	131*	-35	98	3.2
COc1ccc(/C(N)=N/OC(=O)Cc2cccs2)cc1	65	-9	139*	-44	105	2.7
O=C(O)c1cccc(NC(=S)N/N=C/c2cccc(O)c2)c1	-11	60*	59	43*	51	1.5
c1csc(-c2csc(-c3cccs3)n2)c1	53	-1	128	-31	105	2
CC(=O)c1ccc(NC(=O)/C=C/c2ccc(C)cc2)cc1	10	9	107	-8	91	1.4
SMILES	APP 5'UTR act	STAT3 inh	STAT1 activator	STAT1 inh	STAT3 act	NF-kB neuron act
COC(=O)c1ccc(COc2cc([N+](=O)[O-])cc3cccnc23)o1	-3	3	95	4	100	1.3
COc1ccc(C(=O)Nc2ccc(C)cn2)c(OC)c1	24	105*	29	82*	13	1.2
O=C(Nc1ccc2c(c1)OCCO2)c1ccc2nccnc2c1	165*	50*	125	-28	63	x
Clc1ncccc1-c1nnn(-c2ccccc2)n1	132	x	134*	-34	x	6.5*
Cc1cc(C2=NNC(=NC3CC3)SC2)c(C)n1-c1ccccc1	-76	105*	17	91*	12	0.13
Cc1ccc(CSc2nc3ccncc3[nH]2)cc1	148*	100*	35	72*	21	5.2*
Cc1oc(-c2nc3ccccc3n2C)cc1C(=O)c1ccccc1	190*	73*	64	39*	42	2.6
CCOC(=O)c1ccc(-c2ccc(CO)o2)cc1	70	10	129*	-32	98	2.8
Cc1ccc2c(c1)C(c1ccccc1)N(C(=O)c1ccc(Br)o1)CC(=O)N2 (configuration not stated)	21	-38	92	8	135*	0.62
COc1cc(CN2CCN(C(C)C)C(CCO)C2)ccc1OCc1ccccc1 (configuration not stated)	-14	-7	99	0	107	1.2
CCOc1cc(CNc2ccc(N(C)C)cc2)cc(Br)c1OCC(=O)NC(C)(C)C	105	-5	145*	-50	109	0.44
O=C(Nc1cccc(F)c1)c1ccc2c(c1)OCO2	62	9	118	-20	96	3.5*
Cc1ccc(NC(=O)c2ccc([N+](=O)[O-])o2)cc1C	-44	32	148*	-56	76	x
NC(=O)c1ccc(NC(=O)COC(=O)C2CC(=O)N(Cc3ccccc3)C2)cc1 (configuration not stated)	-7	-6	109	-10	107	1.1
CCCC(=O)Nc1ccc(NC(=S)NC(=O)c2cccs2)cc1	4	-1	107	-10	104	1.1
S=C(c1ccc(-c2cccc(Cl)c2)o1)N1CCCCC1	180*	5	147*	-52	97	1.5
O=C(O)CCc1nnc(SCC(=O)Nc2cccc(C(F)(F)F)c2)[nH]c1=O	15	8	97	2	96	1.3
COCCNCC(=O)N1CCCCCC1	5	15	99	0	94	1.2
O=C(Nc1ccc(Cl)cc1Cl)C1=Cc2ccccc2OC1	221*	26	141*	-45	81	5.9*
CCOC(=O)c1c(NC(=O)CC(C)C)sc(C(C)=O)c1C	-14	-2	90	8	105	5.9*
CCOC(=O)c1ccc(Cn2c(-c3ccccc3)nnc2-c2ccccc2)o1	-2	8	103	-3	97	1.1
COc1ccc(C(=O)Oc2ccc(F)cc2C(=O)/C=C/c2ccc(OC)c(OC)c2)cc1	-11	0	101	-1	99	0.91
CC(=O)c1ccc(Nc2ccc(-c3ccccc3C)nn2)cc1	58	4	144*	-47	98	3
Nc1ncn(CC(=O)c2ccccc2)n1	28	8	98	2	99	6.2*
c1ccc(Oc2ccc3ccccc3n2)cc1	28	12	136*	-41	95	1.3

Source: PubChem BioAssay
